In ChEMBL document CHEMBL4387708, “Enhancement of Benzothiazoles as Pteridine Reductase-1 Inhibitors for the Treatment of Trypanosomatidic Infections” (J Med Chem, 2019):
In brackets after ≈: the same amount, converted by molar mass.

How the values were obtained:
Trypanosoma brucei [1] = assay: Inhibition of PTR1 in Trypanosoma brucei bloodstream forms assessed as potentiation of methotrexate-induced parasitic cell growth inhibition at 10 uM measured after 72 hrs by resazurin-based fluorescence assay (reference value: 19 +/- 6%)
In short: (§1)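 Bloodstream-form T. brucei resazurin assay: 72 h at 37 °C, 5% CO₂, then fluorescence at ex 540/em 620 nm. Benzothiazole was tested at 10 μM alone and with 4 μM methotrexate. The index is the combination's activity divided by the sum of the activities of 10 μM benzothiazole and 4 μM methotrexate given separately.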

[2] = Selectivity index ratio of GI50 for human U2OS cells to EC50 for growth inhibition of Trypanosoma brucei bloodstream forms; assay type: toxicity; details: read-out: Ratio GI50/EC50
[3] = molecular target: Voltage-gated inwardly rectifying potassium channel KCNH2 (Homo sapiens, UniProt Q12809); assay: Displacement of Tracer Red from human ERG by fluorescence polarization assay
Voltage-gated inwardly rectifying potassium channel KCNH2, sequence (Q12809 whole entry): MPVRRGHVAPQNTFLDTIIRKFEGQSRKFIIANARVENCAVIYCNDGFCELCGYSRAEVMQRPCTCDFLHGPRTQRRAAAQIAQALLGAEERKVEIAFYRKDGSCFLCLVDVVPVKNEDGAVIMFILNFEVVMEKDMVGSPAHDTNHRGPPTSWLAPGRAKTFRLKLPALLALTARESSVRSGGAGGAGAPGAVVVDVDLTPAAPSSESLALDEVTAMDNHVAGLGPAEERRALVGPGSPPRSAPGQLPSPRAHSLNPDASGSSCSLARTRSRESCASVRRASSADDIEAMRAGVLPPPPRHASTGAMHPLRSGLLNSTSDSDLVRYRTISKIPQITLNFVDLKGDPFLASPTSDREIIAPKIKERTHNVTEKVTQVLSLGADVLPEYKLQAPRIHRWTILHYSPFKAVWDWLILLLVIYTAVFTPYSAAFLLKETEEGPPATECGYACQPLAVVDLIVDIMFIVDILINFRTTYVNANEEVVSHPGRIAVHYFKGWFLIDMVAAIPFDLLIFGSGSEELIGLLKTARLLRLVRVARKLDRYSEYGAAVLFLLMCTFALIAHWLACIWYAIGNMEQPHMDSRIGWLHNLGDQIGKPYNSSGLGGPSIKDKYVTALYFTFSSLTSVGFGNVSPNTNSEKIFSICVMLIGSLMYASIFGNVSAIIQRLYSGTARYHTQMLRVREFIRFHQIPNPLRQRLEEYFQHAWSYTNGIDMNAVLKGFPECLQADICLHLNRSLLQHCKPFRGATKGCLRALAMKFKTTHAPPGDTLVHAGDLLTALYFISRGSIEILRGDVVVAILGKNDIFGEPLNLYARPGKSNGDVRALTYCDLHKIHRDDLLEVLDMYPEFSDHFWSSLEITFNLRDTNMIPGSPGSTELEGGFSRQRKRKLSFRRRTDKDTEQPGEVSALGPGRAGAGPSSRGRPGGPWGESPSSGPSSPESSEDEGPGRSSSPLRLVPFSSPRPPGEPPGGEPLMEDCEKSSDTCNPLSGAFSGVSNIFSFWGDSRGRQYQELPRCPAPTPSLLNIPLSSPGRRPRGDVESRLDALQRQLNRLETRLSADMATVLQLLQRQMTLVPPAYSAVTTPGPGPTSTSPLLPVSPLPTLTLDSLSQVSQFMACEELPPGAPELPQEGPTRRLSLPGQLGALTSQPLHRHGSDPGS

[4] = Ratio of Cmax BALB/c mouse at 20 mg/kg, po co-formulated with hydroxypropyl-beta-cyclodextrin to EC50 for Trypanosoma brucei bloodstream forms; assay type: ADME, organism-based; details: in vivo
Cytochrome P450 2D6 = Cytochrome P450 2D6 (Homo sapiens, UniProt P10635); assay: Inhibition of human CYP2D6 expressed in baculovirus infected insect cells using beetle D-luciferin as substrate preincubated for 30 mins followed by NADPH addition and measured after 30 mins by CYP450-Glo assay
Cytochrome P450 2D6, sequence (P10635 whole entry): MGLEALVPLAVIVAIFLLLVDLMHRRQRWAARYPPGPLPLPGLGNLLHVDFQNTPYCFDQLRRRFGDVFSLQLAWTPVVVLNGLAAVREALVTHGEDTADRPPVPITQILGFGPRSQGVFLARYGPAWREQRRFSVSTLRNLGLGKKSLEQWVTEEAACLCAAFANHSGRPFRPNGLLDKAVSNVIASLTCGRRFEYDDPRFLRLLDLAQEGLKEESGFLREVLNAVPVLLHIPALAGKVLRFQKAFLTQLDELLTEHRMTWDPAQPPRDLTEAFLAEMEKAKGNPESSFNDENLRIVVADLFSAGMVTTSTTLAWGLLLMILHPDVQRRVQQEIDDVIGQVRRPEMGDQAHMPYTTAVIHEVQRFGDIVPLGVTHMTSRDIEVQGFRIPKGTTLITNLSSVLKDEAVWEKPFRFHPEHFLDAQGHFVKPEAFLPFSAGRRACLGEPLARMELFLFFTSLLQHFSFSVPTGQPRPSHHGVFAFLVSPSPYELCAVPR

Cytochrome P450 2C19 = Cytochrome P450 2C19 (Homo sapiens, UniProt P33261); assay: Inhibition of human CYP2C19 expressed in baculovirus infected insect cells using beetle D-luciferin as substrate preincubated for 30 mins followed by NADPH addition and measured after 30 mins by CYP450-Glo assay
Cytochrome P450 2C19, sequence (P33261 whole entry): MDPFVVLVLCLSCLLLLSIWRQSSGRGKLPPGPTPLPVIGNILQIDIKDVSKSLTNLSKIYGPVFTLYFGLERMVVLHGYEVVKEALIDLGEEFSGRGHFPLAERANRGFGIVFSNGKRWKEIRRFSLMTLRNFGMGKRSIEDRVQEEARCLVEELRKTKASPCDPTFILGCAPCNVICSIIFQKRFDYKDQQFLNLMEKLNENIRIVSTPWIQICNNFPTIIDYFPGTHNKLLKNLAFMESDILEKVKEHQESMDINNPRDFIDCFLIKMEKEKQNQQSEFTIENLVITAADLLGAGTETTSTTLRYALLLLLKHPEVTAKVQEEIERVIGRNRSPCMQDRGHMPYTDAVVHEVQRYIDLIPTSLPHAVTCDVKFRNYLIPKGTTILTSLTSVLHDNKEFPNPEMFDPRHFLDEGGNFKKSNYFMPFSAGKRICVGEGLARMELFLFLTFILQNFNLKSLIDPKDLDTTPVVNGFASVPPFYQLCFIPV

[5] = Cmax in BALB/c mouse at 20 mg/kg, po by LC-MS analysis; assay type: ADME, organism-based; set-up: dose 20 mg/kg, route oral; details: in vivo
In short: (§2)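 Snapshot PK in healthy BALB/c mice. Free compound given in 8% DMSO at 1 mg/kg IV or 20 mg/kg per os; for the formulated arm it was solubilized with hydroxypropyl-β-cyclodextrin (50%) and given at 20 mg/kg per os. Plasma levels were quantified by LC-MS on a C18 column with triple-quadrupole ESI detection in positive ion mode.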

Trypanosoma cruzi = assay: Growth inhibition of trypomastigote form of Trypanosoma cruzi Y infected in human U2OS cells at 50 uM measured after 72 hrs by DRAQ5 DNA dye based confocal microscopic analysis relative to control; assay type: organism-based; details: Trypanosoma cruzi, Y, U2OS, read-out: GI
[6] = Cytotoxicity against human A549 cells after 48 hrs by Celltiter-glo assay; assay type: cell-based
[7] = Selectivity index ratio of IC50 for mitochondrial toxicity in human 786-O cells to EC50 for growth inhibition of Trypanosoma brucei bloodstream forms; assay type: cell-based; details: read-out: Ratio IC50/EC50
[8] = Cmax in BALB/c mouse at 20 mg/kg, po co-formulated with hydroxypropyl-beta-cyclodextrin by LC-MS analysis; assay type: ADME, organism-based; set-up: dose 20 mg/kg, route oral; details: in vivo; in short: as §2
[9] = Thermodynamic solubility of the compound in pure water after 24 hrs by spectrophotometric method; assay type: physicochemical; details: read-out: Therm_solubility
In short: (§3)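 Over-saturated suspensions (theoretical maximum 100 µg/mL) in water, PBS, PBS + 10% DMSO or PBS + 50% DMSO were stirred at 1200 rpm for 24 h at 25 °C. They were filtered at 0.2 µm and diluted 1:1 with ACN. Concentration was quantified by UV using a molar extinction coefficient determined at 340 nm.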

[10] = Mitochondrial toxicity in human 786-O cells measured after 6 hrs by MitoTracker Red chloromethyl-X-rosamine based assay; assay type: cell-based, 786-0
CYP2D6 = assay: Selectivity index ratio of IC50 for CYP2D6 (unknown origin) to EC50 for growth inhibition of Trypanosoma brucei bloodstream forms; assay type: toxicity; details: read-out: Ratio IC50/EC50
[11] = Cytotoxicity against human U2OS cells assessed as reduction in cell number; assay type: cell-based
[12] = Cmax in BALB/c mouse at 1 mg/kg, iv by LC-MS analysis; assay type: ADME, organism-based; set-up: dose 1 mg/kg, route intravenous; details: in vivo; in short: as §2
hERG = assay: Selectivity index ratio of IC50 for human ERG to EC50 for growth inhibition of Trypanosoma brucei bloodstream forms; assay type: toxicity; details: read-out: Ratio IC50/EC50
Trypanosoma brucei [13] = assay: Inhibition of PTR1 in Trypanosoma brucei bloodstream forms assessed as potentiation of methotrexate-induced parasitic cell growth inhibition by measuring potentiation index at 10 uM measured after 72 hrs by resazurin-based fluorescence assay relative to control (methotrexate); assay type: functional; in short: as §1
Pteridine reductase 1 = molecular target: T1, Pteridine reductase 1 (Leishmania major, UniProt Q01782); assay: Inhibition of Leishmania major pteridine reductase 1 using di-hydrobiopterine as substrate in presence of NADPH; details: read-out: IC50
T1 sequence (Q01782 whole entry): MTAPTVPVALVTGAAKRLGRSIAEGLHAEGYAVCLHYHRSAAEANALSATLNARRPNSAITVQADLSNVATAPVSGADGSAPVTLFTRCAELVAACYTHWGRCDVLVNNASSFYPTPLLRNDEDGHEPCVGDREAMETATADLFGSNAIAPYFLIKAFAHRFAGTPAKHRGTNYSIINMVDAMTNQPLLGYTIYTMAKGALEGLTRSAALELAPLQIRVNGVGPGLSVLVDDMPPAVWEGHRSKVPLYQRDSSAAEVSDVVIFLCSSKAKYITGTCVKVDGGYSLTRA
In short: (§4)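 Photometric PTR1 assay with NADPH and dihydrobiopterin substrate. H₄B formation is coupled non-enzymatically to cytochrome c reduction, read as signal increase at 550 nm.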

[14] = Clearance in BALB/c mouse at 20 mg/kg, po by LC-MS analysis; assay type: ADME, organism-based; details: in vivo; in short: as §2
[15] = Selectivity index ratio of NOAEL for human THP1 cells to EC50 for growth inhibition of Trypanosoma brucei bloodstream forms; assay type: toxicity; details: read-out: Selectivity Index
[16] = Thermodynamic solubility of the compound in phosphate buffered saline/10%DMSO after 24 hrs by spectrophotometric method; assay type: physicochemical; details: read-out: Therm_solubility; in short: as §3
[17] = molecular target: T2, Pteridine reductase 1 (Leishmania major) (UniProt Q01782); assay: Inhibition of Leishmania major pteridine reductase 1 at 50 uM using di-hydrobiopterine as substrate in presence of NADPH relative to control; in short: as §4
T2 sequence (whole entry): T1 sequence (Q01782 whole entry)

CYP3A4 = assay: Selectivity index ratio of IC50 for CYP3A4 (unknown origin) to EC50 for growth inhibition of Trypanosoma brucei bloodstream forms; assay type: toxicity; details: read-out: Ratio IC50/EC50

Structure (SMILES): Nc1nc2ccc(C(=O)NCc3ccccc3)cc2s1
- growth inhibition (GI) (Trypanosoma brucei [1]): 30%
- selectivity ratio [2]: > 10
- IC50 [3]: > 25 µM
- Ratio [4]: 1.9
- IC50 (Cytochrome P450 2D6): 10 to 25 µM
- IC50 (Cytochrome P450 2C19): > 25 µM
- Cmax [5]: 826 ng/mL
- inhibition at 50 µM (Trypanosoma cruzi): 51.3%
- GI50 at 48 h [6]: > 25 µM
- selectivity ratio [7]: > 10
- Cmax [8]: 13 µM
- solubility thermodynamic at 24 h [9]: 13.1 µg/mL (≈ 46.3 µM)
- IC50 at 6 h [10]: > 25 µM
- selectivity ratio (CYP2D6): > 10
- GI50 [11]: > 25 µM
- Cmax [12]: 1630 ng/mL
- selectivity ratio (hERG): > 10
- Ratio (Trypanosoma brucei [13]): 1.6
- IC50 (Pteridine reductase 1): 61.3 µM
- CL/F [14]: 68 mL/min/kg
- selectivity ratio [15]: > 10
- solubility thermodynamic at 24 h [16]: > 100 µg/mL
- inhibition [17]: > 60%
- selectivity ratio (CYP3A4): > 10
